Results reported in ChEMBL document CHEMBL1914320, “C4-alkylthiols with activity against Moraxella catarrhalis and Mycobacterium tuberculosis” (Bioorg Med Chem, 2011).
Activity calls are given as the source filed them. No cut-off for these calls is given here.

Legend:
[1] = tested on: Escherichia coli; test: Antibacterial activity against non-beta-lactamase producing Escherichia coli ATCC 25922 at 10 ug/disc after overnight incubation by disc diffusion assay; type: functional, organism-based
Method in brief: (§1)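 Isolates were held at −80 °C. Five colonies were suspended in Mueller-Hinton broth to a 0.5 McFarland density and swabbed onto MH agar. Discs carried 10 μg compound, applied in methanol and dried at room temperature. Plates were incubated overnight at 37 °C, and the zone of inhibition was measured in mm from the disc edge. Controls were methanol-only and penicillin discs. Run blinded, in triplicate.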

[2] = tested on: Pseudomonas aeruginosa; test: Antibacterial activity against non-beta-lactamase producing Pseudomonas aeruginosa ATCC 27853 at 10 ug/disc after overnight incubation by disc diffusion assay; type: functional, organism-based; method in brief: as §1
[3] = tested on: Staphylococcus aureus; test: Antibacterial activity against non-beta-lactamase producing Staphylococcus aureus ATCC 25923 at 10 ug/disc after overnight incubation by disc diffusion assay; type: functional, organism-based; method in brief: as §1
[4] = tested on: Enterococcus faecalis; test: Antibacterial activity against non-beta-lactamase producing Enterococcus faecalis ATCC 29212 at 10 ug/disc after overnight incubation by disc diffusion assay; type: functional, organism-based; method in brief: as §1
[5] = tested on: Escherichia coli; test: Antibacterial activity against non-beta-lactamase producing Escherichia coli ATCC 25922 after 48 hrs by microdilution broth method; type: functional, organism-based
Method in brief: (§2)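 Broth microdilution followed CLSI guidelines. Compound was dissolved in 95% ethanol, diluted at least 10-fold into Mueller-Hinton broth, then serially two-fold diluted from 500 to 15.6 μg/mL. Actively growing culture was added at 5 × 10^5 cells/mL. Plates ran 48 h at 37 °C, scored for visible growth at 24 and 48 h. MIC was the lowest concentration without growth. For MBC, 10 μL from each clear well was plated on MH agar. Controls were ethanol and penicillin. Triplicate.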

[6] = tested on: Pseudomonas aeruginosa; test: Antibacterial activity against non-beta-lactamase producing Pseudomonas aeruginosa ATCC 27853 after 48 hrs by microdilution broth method; type: functional, organism-based; method in brief: as §2
[7] = tested on: Staphylococcus aureus; test: Antibacterial activity against non-beta-lactamase producing Staphylococcus aureus ATCC 25923 after 48 hrs by microdilution broth method; type: functional, organism-based; method in brief: as §2
[8] = tested on: Enterococcus faecalis; test: Antibacterial activity against non-beta-lactamase producing Enterococcus faecalis ATCC 29212 after 48 hrs by microdilution broth method; type: functional, organism-based; method in brief: as §2
[9] = Chemical stability of the compound assessed as compound degradation after 48 hrs by NMR analysis; type: physicochemical; details: for degraded at 48 h: read-out: Drug metabolism
[10] = tested on: Moraxella catarrhalis; test: Antibacterial activity against beta-lactamase producing Moraxella catarrhalis isolate 1 at 10 ug/disc after overnight incubation by disc diffusion assay; type: functional; method in brief: as §1
[11] = tested on: Moraxella catarrhalis; test: Antibacterial activity against beta-lactamase producing Moraxella catarrhalis isolate 2 at 10 ug/disc after overnight incubation by disc diffusion assay; type: functional; details: read-out: IZ; method in brief: as §1
[12] = tested on: Moraxella catarrhalis; test: Antibacterial activity against beta-lactamase producing Moraxella catarrhalis isolate 3 at 10 ug/disc after overnight incubation by disc diffusion assay; type: functional; method in brief: as §1
[13] = tested on: Moraxella catarrhalis; test: Antibacterial activity against beta-lactamase producing Moraxella catarrhalis isolate 4 at 10 ug/disc after overnight incubation by disc diffusion assay; type: functional; method in brief: as §1
[14] = tested on: Moraxella catarrhalis; test: Antibacterial activity against beta-lactamase producing Moraxella catarrhalis isolate 5 at 10 ug/disc after overnight incubation by disc diffusion assay; type: functional; details: read-out: IZ; method in brief: as §1

CCC(C=O)(CC)SSC(/C=N\CC(=O)OC)(CC)CC
Activity [1]: inactive | Activity [2]: inactive | Activity [3]: inactive | Activity [4]: inactive | Activity [5]: inactive | Activity [6]: inactive | Activity [7]: inactive | Activity [8]: inactive | degraded at 48 h [9]: 10%

CCOC(=O)C/N=C\C(CC)(CC)SSC(C=O)(CC)CC
Activity [1]: inactive | Activity [2]: inactive | Activity [3]: inactive | Activity [4]: inactive | Activity [5]: inactive | Activity [6]: inactive | Activity [7]: inactive | Activity [8]: inactive | degraded at 48 h [9]: 10%

CCOC(=O)C/N=C\C(CC)(CC)SSC(/C=N/CC(=O)OCC)(CC)CC
Activity [1]: inactive | Activity [2]: inactive | Activity [3]: inactive | Activity [4]: inactive | Activity [5]: inactive | Activity [6]: inactive | Activity [7]: inactive | Activity [8]: inactive | degraded at 48 h [9]: 10%

CCOC(=O)C/N=C\C(S)(CC)CC
inhibition zone (IZ) [10]: inactive | zone of inhibition at 10 µg/disc [11]: 2 mm | inhibition zone (IZ) [12]: inactive | inhibition zone (IZ) [13]: inactive | zone of inhibition at 10 µg/disc [14]: 11 mm | Activity [1]: inactive | Activity [2]: inactive | Activity [3]: inactive | Activity [4]: inactive | Activity [5]: inactive | Activity [6]: inactive | Activity [7]: inactive | Activity [8]: inactive | Percent compound degraded ([9]; 48 h): 10%
